Bioassay records (PubChem)
T cruzi inh – T. cruzi replication inhibition | T. cruzi beta-gal in NIH3T3, luminescence, 90 h | inhibition, % (concentration not given with the values) | actives 1.4% (n = 300,000);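 active = mean inhibition across valid replicates above about 55%, limit read from the data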;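 also: signal also drops with host cell toxicity which is not excluded here; 0% = plate median of DMSO wells and 100% = zero luminescence signal; higher percent means less beta-gal luminescence so fewer parasites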
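assay system = mouse NIH/3T3 fibroblasts infected with β-gal-expressing T. cruzi Tulahuen C4 | input = 5,000 NIH/3T3 host cells per well | buffer or medium = DMEM plus 2% FBS | timing = 3 h host attachment, then at least 90 h co-culture | measured by = GalScreen luminescence, 60 min | evaluation = luminescence reflecting intracellular parasite burden, expressed as percent inhibition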
XBP1 UPR activ – activators of adaptive arm of unfolded protein response (XBP1); activation, % at 20 µM; CHO-XBP1 luciferase reporter, IRE1-XBP1 UPR activation, luminescence; percent of tunicamycin response, DMSO as zero; actives 0.33% (n = 330,000);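 active = versus positive control, 20 µM dose yields 30% or more activation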;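 also: 100% = tunicamycin at 10 µg/mL and 0% = DMSO only wells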
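Material: CHO-XBP1 cells stably carrying IRE1-XBP1-driven luciferase reporter | Medium: F12 with 10% serum | Compound dosing: 20 µM single concentration, DMSO 1% | Incubation: Overnight seeding at 37 °C, 6 h compound treatment at 37 °C | Detection: Steady-Glo luminescence read | Read-out basis: % activation of reporter signal versus tunicamycin and DMSO controls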
CSC inhib – blocks cancer stem cells. cancer stem cell-like cells viability, luminescence. inhibition, % at 7.5 µM. actives 1.1% (n = 300,000). AID 2717; in the data active = inhibition above about 75%; tested in HMLE shEcad cells
Beta cell apopt – beta cell apoptosis inhibition; INS-1E cytokine-induced death, ATP luminescence, 48 h; percent of positive-control rescue, neutral wells zero; protection from apoptosis, % (concentration not given with the values); actives 0.8% (n = 300,000); AID 435005;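 active = Every replicate reaches about 75%, or at least half do and their mean reaches it too, limit read from the data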;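 also: 0% = cytokine-treated negative control wells and 100% = positive control rescue; higher means more ATP so stronger rescue from cytokine killing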
CHOP UPR activ – apoptotic UPR (CHOP) activation; AID 449763; actives 0.34% (n = 330,000); activation, % at 10 µM; CHO-CHOP luciferase reporter, luminescence; percent of tunicamycin response over DMSO baseline;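 active = at 10 µM dose, activation of 40% or more, normalized to positive control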;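 also: 100% = tunicamycin at 10 µg/mL and 0% = DMSO alone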
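assay system = CHO CHOP reporter cells | amount = 500 CHO-CHOP cells per well | buffer or medium = F12 with 10% FBS | incubation = 16-18 h cell attachment, then 6 h compound exposure, 37 °C | detection = luminescence read with Steady-Glo | read-out = percent activation relative to tunicamycin control | controls = tunicamycin high control, DMSO low control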
Mdm2 MdmX PPI – human Mdm2/MdmX binding inhibition | O15151+Q00987 | SaOS-2 split-luciferase Mdm2/MdmX complementation, luminescence | inhibition, % at 8 µM | actives 3% (n = 330,000);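 active = inhibition of at least 50% at 8 µM in the primary screen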
Target sequence (O15151 whole entry, looked up): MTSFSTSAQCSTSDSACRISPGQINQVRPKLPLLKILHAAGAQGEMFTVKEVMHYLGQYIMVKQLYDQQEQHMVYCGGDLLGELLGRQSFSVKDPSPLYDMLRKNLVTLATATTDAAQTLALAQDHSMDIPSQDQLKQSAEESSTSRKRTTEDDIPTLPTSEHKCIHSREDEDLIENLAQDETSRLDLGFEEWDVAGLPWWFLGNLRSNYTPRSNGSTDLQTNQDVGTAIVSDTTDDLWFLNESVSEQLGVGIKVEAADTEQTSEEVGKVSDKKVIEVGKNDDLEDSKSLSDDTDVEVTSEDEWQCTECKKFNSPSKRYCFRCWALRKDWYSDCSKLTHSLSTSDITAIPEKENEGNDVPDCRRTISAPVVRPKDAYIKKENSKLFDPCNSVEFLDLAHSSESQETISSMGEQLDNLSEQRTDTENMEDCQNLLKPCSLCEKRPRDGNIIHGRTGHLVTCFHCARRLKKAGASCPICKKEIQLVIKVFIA
Target sequence (Q00987 whole entry, looked up): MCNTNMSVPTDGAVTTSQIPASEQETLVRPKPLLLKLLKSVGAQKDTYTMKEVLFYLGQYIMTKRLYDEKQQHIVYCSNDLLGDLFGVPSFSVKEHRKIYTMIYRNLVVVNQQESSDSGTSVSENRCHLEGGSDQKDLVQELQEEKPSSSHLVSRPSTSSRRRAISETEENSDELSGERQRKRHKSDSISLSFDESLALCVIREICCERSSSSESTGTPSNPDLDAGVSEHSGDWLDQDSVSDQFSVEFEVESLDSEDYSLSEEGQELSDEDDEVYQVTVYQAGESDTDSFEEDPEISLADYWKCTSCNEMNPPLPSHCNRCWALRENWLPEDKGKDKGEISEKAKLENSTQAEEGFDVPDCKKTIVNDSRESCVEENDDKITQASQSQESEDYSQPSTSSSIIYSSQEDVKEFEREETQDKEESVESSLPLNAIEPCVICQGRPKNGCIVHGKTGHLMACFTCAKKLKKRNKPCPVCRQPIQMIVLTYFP
Mdm2-MdmX conf – confirmation of human Mdm2/MdmX interaction inhibitors; shares compounds with Mdm2 MdmX PPI; Mdm2-MdmX binding, luminescent assay; AID 489028; actives 55% (n = 10,000); inhibition, % at 8 µM; in the data active = inhibition above about 40%
Full FLuc ctr – full-length luciferase inhibition in Mdm2/MdmX counter-screen | shares compounds with Mdm2 MdmX PPI | SaOS-2 full-length luciferase counterscreen, luminescence | inhibition, % at 8 µM | actives 77% (n = 6,200);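 active = mean inhibition at 8 µM reaching about 37%, which flags the compound as non-specific, limit read from the data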;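 also: p53-null SaOS-2 cells with luciferase driven by a doxycycline-inducible promoter; compound on cells about two nights before reading with doxycycline added after day one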
An asterisk follows results filed as active; . = not tested or not shown. An excerpt weighted towards active compounds, which were near 5% of everything screened.

SMILES	T cruzi inh	XBP1 UPR activ	CSC inhib	Beta cell apopt	CHOP UPR activ	Mdm2 MdmX PPI	Mdm2-MdmX conf	Full FLuc ctr
O=C(Nc1nnc(-c2ccc3c(c2)CCCC3)o1)c1ccc(Cl)cc1Cl	-3	1	68	-3	-1	51*	25	.
CN(Cc1cccs1)C(=O)CSc1nnnn1C	-12	-2	-2	2	0	3	.	.
Cn1cnc(S(=O)(=O)Nc2cc(-c3ccc(Cl)cc3)nn2C)c1	-2	1	-2	-7	0	-17	.	.
COC1=C(N)C(=O)c2nc(-c3nc(C(=O)O)c(C)c(-c4ccc(OC)c(OC)c4O)c3N)ccc2C1=O	.	-9	.	.	10	100*	100*	2
Cc1cc(C)n(CCC(=O)N2c3ccccc3CC2C)n1 (stereo not drawn)	-8	-4	-6	-1	0	4	.	.
CCc1nnc(NC(=O)CSc2nnc(CSc3nc(C)cc(C)n3)o2)s1	-8	-2	-1	-2	1	26	.	.
CCOC(=O)c1c(C)oc2c1C(=O)c1ccccc1C2=O	-11	2	85*	84*	2	54*	25	.
O=C(Nc1cccc2ccccc12)NC1Cc2ccccc2C1	0	1	2	-9	0	79*	3	.
Fc1ccc(-c2csc3ncnc(N4CCc5ccccc5C4)c23)cc1	7	5	48	0	3	51*	27	.
Cc1ccc(C(=O)O/N=C(\N)c2cccnc2)cc1[N+](=O)[O-]	7	1	10	-1	5	-46	.	.
COc1ccc(CN(C)C(=O)c2cc(-c3ccc(OC)c(OC)c3)nc3ccccc23)c(OC)c1	16	-2	20	-3	-1	57*	46*	101*
O=C(c1cc(Cl)cc(Cl)c1)N1CCOCC1	-17	0	-12	-6	-1	18	.	.
N#Cc1ccc(C(=O)Nc2cccc3ncccc23)c(F)c1	0	-2	1	-2	2	19	.	.
CC1CCN(C(=O)COC(=O)Cn2cnc3ccccc32)CC1	.	-1	0	-5	-1	21	.	.
Cc1cc(C)c(C(=O)N2CCCC(Nc3ccc(C)c(C)c3)C2)o1 (stereo not drawn)	24	-3	0	-3	-2	3	.	.
CC(=O)c1c(C)[nH]c(C(=O)OCC(=O)c2c(N)n(CC(C)C)c(=O)n(C)c2=O)c1C	.	-3	.	-4	0	45	.	.
O=c1c2ccccc2oc2ccc(C#CC3(O)CCCCC3)cc12	32	-3	93*	-5	-3	59*	51*	173*
C/C(=N\Nc1nc2ccccc2[nH]1)c1ccc([N+](=O)[O-])cc1	13	5	8	26	2	55*	2	.
Cc1cc(C(=O)NC2Cc3ccccc3C2)c(C)o1	-11	-1	14	-6	4	-92	.	.
CC(SC1=NCCS1)C(=O)Nc1nnc(-c2ccc(Br)cc2)s1 (stereo not drawn)	14	1	56	-5	11	52*	19	.
Cc1c(CN2CCC(C(=O)Nc3cccc(-c4cccc(Cl)c4)c3)CC2)cnn1C	10	2	12	7	1	58*	10	.
CCOc1ccc2nc(NC(=O)CC3Oc4ccccc4NC3=O)sc2c1 (stereo not drawn)	6	-2	-2	9	0	62*	34	63*
CCc1nn(C(CC)C(=O)NCc2cccc(OC)c2OC)c(=O)c2cc3occc3n12 (stereo not drawn)	-7	-6	-18	0	-2	19	.	.
CCc1ccc(S(=O)(=O)/N=C2\C=C(Nc3cccc(C(=O)O)c3)C(=O)c3ccccc32)cc1	-2	0	.	52	4	31	.	.
Fc1ccc(-c2nnc(NC3=NCCCCC3)o2)cc1	-13	-11	19	14	-8	54*	50*	55*
SMILES	T cruzi inh	XBP1 UPR activ	CSC inhib	Beta cell apopt	CHOP UPR activ	Mdm2 MdmX PPI	Mdm2-MdmX conf	Full FLuc ctr
COc1cc(NC(=O)C2CCN(S(=O)(=O)c3ccc(Cl)cc3)CC2)ccc1-n1cnnn1	-17	-1	45	3	0	14	.	.
O=C(CCCc1ccccc1)NC1CCSC1=O (stereo not drawn)	1	0	-1	-7	0	11	.	.
Cc1nc(N)c(C#N)c(-c2cccnc2)c1-c1ccccc1	-11	4	-3	-11	0	56*	42*	56*
CCc1ccccc1NC(=O)CN1CCN(CC(=O)Nc2ccc(-c3ccccc3)cc2)CC1	16	-2	12	1	0	-1	.	.
FC(F)(F)c1cnc(NNC(=S)Nc2ccccc2Cl)c(Cl)c1	-11	2	49	112*	-1	86*	22	.
Cc1sc(NC(=O)Cn2[nH]c(=O)c3ccccc3c2=O)nc1-c1ccccc1	-15	-2	8	3	2	56*	8	.
O=C(CCn1cnc2ccccc2c1=O)Nc1nc(-c2ccc(Br)cc2)cs1	-13	2	-8	9	1	49	.	.
CC(C)CN(Cc1cc(=O)oc2cc(-c3ccccc3)c(O)cc12)CC(C)C	17	8	109*	42	-2	80*	-5	.
O=C(O)/C=C/C(=O)NNC(=O)c1cccc(Br)c1	2	-4	-12	-8	0	35	.	.
CN1CCN(C(=O)CCN2C(=O)/C(=C/c3cccc(Br)c3)SC2=S)CC1	-1	-3	53	-35	-1	49	.	.
O=C(NCc1cc(C(F)(F)F)ccc1Cl)c1cccc2c1C(=O)c1ccc(Cl)cc1S2(=O)=O	.	-1	.	9	3	54*	1	.
CCc1nonc1NC(=O)c1oc2ccc(F)cc2c1C	-11	1	.	.	5	-18	.	.
CCc1ccc(/C=C/c2c([N+](=O)[O-])c(=O)n(C)c(=O)n2C)cc1	21	2	17	2	-1	64*	44*	40*
COc1ccc(/C=C/C(=O)c2ccccc2O)cc1	-16	9	10	1	7	-57	.	.
